Laboratory results: ChEMBL document CHEMBL1649230, “Aryl rhodanines specifically inhibit staphylococcal and enterococcal biofilm formation” (Antimicrob Agents Chemother, 2009)

What was measured:
Staphylococcus aureus [1] = assay: Antimicrobial activity against Staphylococcus aureus ATCC 35556 assessed as inhibition of bacterial biofilm formation after 18 hrs by broth microdilution method in presence of 5 ug/ml fibrinogen; format: functional
Method in brief: (§1)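 Polystyrene 96-well wells precoated with 100 μl fibronectin or fibrinogen (0–20 μg protein/ml) for 24 h at 4°C. Wells then washed with sterile water. The standard MBIC biofilm assay followed: 0.5× TSB with 1% glucose, 2% DMSO, 18 h at 37°C, crystal violet read at OD600.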

Staphylococcus aureus [2] = assay: Antimicrobial activity against Staphylococcus aureus ATCC 35556 assessed as inhibition of bacterial biofilm formation after 18 hrs by broth microdilution method in presence of 5 ug/ml fibronectin; format: functional; method in brief: as §1
Enterococcus faecium [3] = assay: Antimicrobial activity against vancomycin-resistant Enterococcus faecium isolate 1401 assessed as inhibition of bacterial biofilm after 18 hrs by broth microdilution method; format: functional
Method in brief: (§2)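 Biofilm MBIC on tissue culture-treated polystyrene 96-well plates. Twofold dilutions, 0.2 to 100 μM final, with 2% DMSO final. Inoculum was an overnight culture diluted 1:100 (~5 × 10^6 cells/well) in 0.5× TSB plus 1% glucose, grown 18 h at 37°C. Wells washed, heat-fixed 60°C 60 min, stained with 0.06% crystal violet, OD600 read. MBIC is the lowest concentration giving ≥80% inhibition versus untreated; geometric mean of ≥3 experiments.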

Escherichia coli = assay: Antimicrobial activity against Escherichia coli ATCC 25922 assessed as inhibition of bacterial biofilm after 18 hrs by broth microdilution method; format: functional
Method in brief: (§3)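 Polystyrene plates with breathable lids in 1× TSB (0.25% glucose), 37°C for 18 h. Biofilms form at the air-liquid interface. Stained with crystal violet, dye eluted with 30% acetic acid, OD read. Compound 2-fold series, final 0.2–100 μM in 2% DMSO. MBIC taken at ≥80% inhibition versus untreated. Geometric mean of ≥3 experiments.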

[4] = system: Staphylococcus epidermidis; assay: Antimicrobial activity against coagulase-negative Staphylococcus epidermidis isolate WTBF-47 assessed as inhibition of bacterial biofilm after 18 hrs by broth microdilution method; format: functional
Method in brief: (§4)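 Static biofilm in tissue culture-treated polystyrene 96-well plates in 0.5× TSB with 1% glucose. Overnight culture diluted 1:100 gives about 5 × 10^6 cells/well. Compound 2-fold series, final 0.2–100 μM, 2% DMSO. Incubated 18 h at 37°C. Washed, heat-fixed 60°C for 60 min, stained with 0.06% crystal violet, read at OD600. MBIC is the lowest concentration giving ≥80% inhibition versus untreated. Geometric mean of ≥3 independent experiments.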

Staphylococcus aureus [5] = assay: Antimicrobial activity against community acquired methicillin-resistant Staphylococcus aureus isolate 23542 assessed as inhibition of bacterial biofilm after 18 hrs by broth microdilution method; format: functional; method in brief: as §2
Staphylococcus aureus [6] = assay: Antimicrobial activity against methicillin-susceptible Staphylococcus aureus on medical grade silicone disk assessed as inhibition of bacterial biofilm after 18 hrs by broth microdilution method; format: functional
Method in brief: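 S. aureus ATCC 35556 biofilms were grown on autoclaved medical-grade silicone disks fixed in 24-well plates. The inoculum was a 1:100 dilution of an overnight culture in 0.5× TSB with 1% glucose, with compound at 0× to 8× MBIC and 2% DMSO final, in at least three wells. Plates were held about 18 h at 37°C, water-washed, heat-fixed at 60°C for 60 min, and stained with 0.06% CV. CV was eluted in 30% acetic acid and read at OD600, averaging three disks; runs were repeated ≥3 times.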

[7] = system: Staphylococcus epidermidis; assay: Antimicrobial activity against Staphylococcus epidermidis O-47 assessed as inhibition of bacterial biofilm after 18 hrs by broth microdilution method; format: functional; method in brief: as §4
Pseudomonas aeruginosa = assay: Antimicrobial activity against Pseudomonas aeruginosa PAO1 assessed as inhibition of bacterial biofilm after 18 hrs by broth microdilution method; format: functional; method in brief: as §3
Enterococcus faecalis [8] = assay: Antimicrobial activity against vancomycin-resistant Enterococcus faecalis isolate F317 assessed as inhibition of bacterial biofilm after 18 hrs by broth microdilution method; format: functional; method in brief: as §2
[9] = system: Staphylococcus epidermidis; assay: Antimicrobial activity against coagulase-negative Staphylococcus epidermidis isolate WTBF-41 assessed as inhibition of bacterial biofilm after 18 hrs by broth microdilution method; format: functional; method in brief: as §2
Staphylococcus aureus [10] = assay: Antimicrobial activity against Staphylococcus aureus ATCC 35556 assessed as inhibition of bacterial biofilm formation after 18 hrs by broth microdilution method in presence of 2 ug/ml fibronectin; format: functional; method in brief: as §1
Staphylococcus aureus [11] = assay: Antimicrobial activity against community acquired methicillin-resistant Staphylococcus aureus isolate 38230 assessed as inhibition of bacterial biofilm after 18 hrs by broth microdilution method; format: functional; method in brief: as §2
Staphylococcus aureus [12] = assay: Antimicrobial activity against community acquired methicillin-susceptible Staphylococcus aureus assessed as inhibition of bacterial biofilm after 18 hrs by broth microdilution method; format: functional; method in brief: as §4
Staphylococcus aureus [13] = assay: Antimicrobial activity against Staphylococcus aureus ATCC 35556 assessed as inhibition of bacterial biofilm formation after 18 hrs by broth microdilution method in presence of 1 ug/ml fibronectin; format: functional; method in brief: as §1
Staphylococcus aureus [14] = assay: Antimicrobial activity against Staphylococcus aureus ATCC 35556 assessed as inhibition of bacterial biofilm formation after 18 hrs by broth microdilution method in presence of 20 ug/ml fibrinogen; format: functional; method in brief: as §1
Staphylococcus aureus [15] = assay: Antimicrobial activity against Staphylococcus aureus ATCC 35556 assessed as inhibition of bacterial biofilm after 18 hrs by broth microdilution method; format: functional; method in brief: as §4
[16] = system: Staphylococcus epidermidis; assay: Antimicrobial activity against coagulase-negative Staphylococcus epidermidis isolate WTBF-40 assessed as inhibition of bacterial biofilm after 18 hrs by broth microdilution method; format: functional; method in brief: as §4
Staphylococcus aureus [17] = assay: Antimicrobial activity against community acquired methicillin-resistant Staphylococcus aureus isolate 24209 assessed as inhibition of bacterial biofilm after 18 hrs by broth microdilution method; format: functional; method in brief: as §2
Staphylococcus aureus [18] = assay: Antimicrobial activity against Staphylococcus aureus ATCC 35556 assessed as inhibition of bacterial biofilm formation after 18 hrs by broth microdilution method in presence of 2 ug/ml fibrinogen; format: functional; method in brief: as §1
Staphylococcus aureus [19] = assay: Antimicrobial activity against hospital acquired methicillin-resistant Staphylococcus aureus isolate 58336 assessed as inhibition of bacterial biofilm after 18 hrs by broth microdilution method; format: functional; method in brief: as §2
[20] = Cytotoxicity against human HeLa cells after 3 days by MTT assay; format: cell-based
Method in brief: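 HeLa cells were seeded at 4 × 10^3 per well with or without serial dilutions of compound in DMSO. Plates were incubated 3 days at 37°C in minimal essential medium with 10% calf serum, and viability was read by MTT. CC50 was the concentration that reduced MTT-to-formazan conversion by 50%.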

Staphylococcus aureus [21] = assay: Antimicrobial activity against Staphylococcus aureus ATCC 35556 assessed as inhibition of bacterial biofilm formation after 18 hrs by broth microdilution method in presence of 20 ug/ml fibronectin; format: functional; method in brief: as §1
Enterococcus faecalis [22] = assay: Antimicrobial activity against vancomycin-resistant Enterococcus faecalis ATCC 51299 assessed as inhibition of bacterial biofilm after 18 hrs by broth microdilution method; format: functional; method in brief: as §2
Enterococcus faecium [23] = assay: Antimicrobial activity against vancomycin-resistant Enterococcus faecium isolate EF208 assessed as inhibition of bacterial biofilm after 18 hrs by broth microdilution method; format: functional; method in brief: as §2
Staphylococcus aureus [24] = assay: Antimicrobial activity against community-acquired Staphylococcus aureus MW2 on medical grade silicone disk assessed as inhibition of bacterial biofilm after 18 hrs by broth microdilution method; format: functional
Staphylococcus aureus [25] = assay: Antimicrobial activity against hospital acquired methicillin-resistant Staphylococcus aureus isolate 47263 assessed as inhibition of bacterial biofilm after 18 hrs by broth microdilution method; format: functional; method in brief: as §2
Staphylococcus aureus [26] = assay: Antimicrobial activity against community acquired methicillin-resistant Staphylococcus aureus isolate 22733 assessed as inhibition of bacterial biofilm after 18 hrs by broth microdilution method; format: functional; method in brief: as §2

Structure (SMILES)	MBIC (Staphylococcus aureus [1]) [µM]	MBIC (Staphylococcus aureus [2]) [µM]	MBIC (Enterococcus faecium [3])	MBIC (Escherichia coli)	MBIC [4] [µM]	MBIC90 (Staphylococcus aureus [6]) [µM]	MBIC [7] [µM]	MBIC (Pseudomonas aeruginosa)	MBIC (Enterococcus faecalis [8]) [µM]	MBIC [9] [µM]	MBIC (Staphylococcus aureus [10]) [µM]	MBIC (Staphylococcus aureus [12]) [µM]	MBIC (Staphylococcus aureus [13]) [µM]	MBIC (Staphylococcus aureus [14]) [µM]	MBIC (Staphylococcus aureus [15]) [µM]	MBIC [16] [µM]	MBIC (Staphylococcus aureus [17]) [µM]	MBIC (Staphylococcus aureus [18]) [µM]	CC50 at 72 h [20] [µM]	MBIC (Staphylococcus aureus [21]) [µM]	also measured
CCOc1cc(/C=C2\SC(=S)N(c3cccnc3)C2=O)ccc1O	12.5	12.5	19.8 µM	>=100 uM	12.5	25	59.5	>=100 uM	15.7	17.7	12.5	12.5	12.5	12.5	10.5	35.4	25	12.5	≥ 100	12.5	MBIC (Staphylococcus aureus [5]): 25 µM; MBIC (Staphylococcus aureus [11]): 19.8 µM; MBIC (Staphylococcus aureus [19]): 14.9 µM; MBIC (Enterococcus faecalis [22]): 8.8 µM; MBIC (Enterococcus faecium [23]): 15.7 µM; MBIC90 (Staphylococcus aureus [24]): 25 µM
C=CCOc1cc(/C=C2\SC(=S)N(c3ccc(F)cc3)C2=O)ccc1O	3.125	3.125	79.4 µM	>=100 uM	29.7	100	59.5	>=100 uM	100	17.7	3.125	10.5	3.125	3.125	2.6	50	100	3.125	76.4	3.125	MBIC (Staphylococcus aureus [11]): 35.4 µM; MBIC (Staphylococcus aureus [25]): 8.8 µM; MBIC (Staphylococcus aureus [26]): 100 µM; MBIC (Enterococcus faecium [23]): 35.4 µM; MBIC90 (Staphylococcus aureus [24]): 100 µM
CCOc1cc(/C=C2\SC(=S)N(c3cccc(F)c3)C2=O)ccc1O	6.25	6.25	>=100 uM	>=100 uM	42	70.7	100	>=100 uM	100	17.7	6.25	14.9	6.25	6.25	4.4	59.5	100	6.25	≥ 100	6.25	MBIC (Staphylococcus aureus [5]): 19.8 µM; MBIC (Staphylococcus aureus [25]): 8.8 µM; MBIC (Staphylococcus aureus [19]): 10.5 µM; MBIC (Staphylococcus aureus [26]): 70.7 µM; MBIC (Enterococcus faecalis [22]): 25 µM; MBIC (Enterococcus faecium [23]): 50 µM; MBIC90 (Staphylococcus aureus [24]): 70.7 µM
CCOc1cc(/C=C2\SC(=S)N(c3ccc(F)cc3)C2=O)ccc1O	3.125	3.125	100 µM	>=100 uM	29.7	79.4	50	>=100 uM	25	14.9	3.125	14.9	3.125	6.25	2.6	50	100	3.125	≥ 100	6.25	MBIC (Staphylococcus aureus [5]): 31.5 µM; MBIC (Staphylococcus aureus [11]): 50 µM; MBIC (Staphylococcus aureus [25]): 8.8 µM; MBIC (Staphylococcus aureus [19]): 10.5 µM; MBIC (Staphylococcus aureus [26]): 50 µM; MBIC (Enterococcus faecalis [22]): 12.5 µM; MBIC (Enterococcus faecium [23]): 31.5 µM; MBIC90 (Staphylococcus aureus [24]): 79.4 µM
